From ChEMBL document CHEMBL6092224, “The Discovery and Preclinical Profile of ALG-000184, a Prodrug of the Potent Hepatitis B Virus Capsid Assembly Modulator ALG-001075” (J Med Chem, 2024)
Active and inactive are the calls of the source. No cut-off for these calls is given here.

Tests used:
[1] = tested on: Hepatitis B virus; assay: Antiviral activity against HBV infected in human HepG2.117 cells by qPCR analysis; type: functional, organism-based
Procedure, shortened: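 HepG2.117 cells (integrated genotype D HBV genome, Tet-off promoter; kept in 1 μg/mL doxycycline) were seeded at 20,000 cells/well and given serial compound dilutions (2% DMSO) for 3 days at 37 °C. Lysates were taken in 0.33% NP40. Intracellular HBV DNA was quantified by qPCR and EC50/EC90 derived. For serum shift, 40% human serum was present during incubation. Mean ± SEM, n=3 (serum) or 13.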

[2] = Clearance in mouse; type: ADME, organism-based; details: in vivo
[3] = tested on: Hepatitis B virus; assay: Antiviral activity against AAV-Hepatitis B virus infected in C57BL/6 mouse assessed as reduction in baseline HBV DNA production at 50 mg/kg, po qd measured after 7 days; type: functional; details: time 7 day
[4] = tested on: Mus musculus; assay: Effect on HBeAg level in C57BL/6 mouse infected with AAV-Hepatitis B virus at 50 mg/kg, po bid for 56 days followed by induction of compound washout period for 14 days; type: functional, organism-based; details: time 70.0 day
[5] = Toxicity in C57BL/6 mouse infected with AAV-Hepatitis B virus assessed as change in ALT level at 50 mg/kg, po bid for 56 days followed by induction of compound washout period for 14 days; type: organism-based; details: in vivo, 1680 h, time 70 day
[6] = tested on: Hepatitis B virus; assay: Antiviral activity against AAV-Hepatitis B virus infected in C57BL/6 mouse assessed as reduction in baseline HBV DNA production at 50 mg/kg, po bid for 56 days followed by induction of compound washout period measured after 7 days; type: functional, organism-based; details: time 63.0 day
[7] = tested on: Mus musculus; assay: Effect on HBsAg level in C57BL/6 mouse infected with AAV-Hepatitis B virus at 50 mg/kg, po bid for 56 days followed by induction of compound washout period for 14 days; type: functional, organism-based; details: time 70.0 day
[8] = Toxicity in C57BL/6 mouse infected with AAV-Hepatitis B virus assessed as change in body weight at 50 mg/kg, po bid for 56 days followed by induction of compound washout period for 14 days; type: organism-based; details: in vivo, 1680 h, time 70 day
[9] = Metabolic stability in human liver microsomes assessed as half life at 1 uM incubated upto 60 mins in presence of NADPH; type: ADME, Microsome
Procedure, shortened: (§1)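 Compound at 1 μM incubated at 37 °C with liver microsomes of each species for 0, 15, 30 and 60 min, with and without NADPH; half-life determined.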

[10] = Metabolic stability in mouse liver microsomes assessed as half life at 1 uM incubated upto 60 mins in presence of NADPH; type: ADME, Microsome; procedure, shortened: as §1
[11] = biological target: hERG (KCNH2) (Homo sapiens, UniProt Q12809); assay: Inhibition of hERG expressed in mammalian cells at 10 uM by automated patch-clamp technique relative to control; type: toxicity, cell-based; details: mammalian cells expressing hERG
hERG (KCNH2), sequence (Q12809 whole entry): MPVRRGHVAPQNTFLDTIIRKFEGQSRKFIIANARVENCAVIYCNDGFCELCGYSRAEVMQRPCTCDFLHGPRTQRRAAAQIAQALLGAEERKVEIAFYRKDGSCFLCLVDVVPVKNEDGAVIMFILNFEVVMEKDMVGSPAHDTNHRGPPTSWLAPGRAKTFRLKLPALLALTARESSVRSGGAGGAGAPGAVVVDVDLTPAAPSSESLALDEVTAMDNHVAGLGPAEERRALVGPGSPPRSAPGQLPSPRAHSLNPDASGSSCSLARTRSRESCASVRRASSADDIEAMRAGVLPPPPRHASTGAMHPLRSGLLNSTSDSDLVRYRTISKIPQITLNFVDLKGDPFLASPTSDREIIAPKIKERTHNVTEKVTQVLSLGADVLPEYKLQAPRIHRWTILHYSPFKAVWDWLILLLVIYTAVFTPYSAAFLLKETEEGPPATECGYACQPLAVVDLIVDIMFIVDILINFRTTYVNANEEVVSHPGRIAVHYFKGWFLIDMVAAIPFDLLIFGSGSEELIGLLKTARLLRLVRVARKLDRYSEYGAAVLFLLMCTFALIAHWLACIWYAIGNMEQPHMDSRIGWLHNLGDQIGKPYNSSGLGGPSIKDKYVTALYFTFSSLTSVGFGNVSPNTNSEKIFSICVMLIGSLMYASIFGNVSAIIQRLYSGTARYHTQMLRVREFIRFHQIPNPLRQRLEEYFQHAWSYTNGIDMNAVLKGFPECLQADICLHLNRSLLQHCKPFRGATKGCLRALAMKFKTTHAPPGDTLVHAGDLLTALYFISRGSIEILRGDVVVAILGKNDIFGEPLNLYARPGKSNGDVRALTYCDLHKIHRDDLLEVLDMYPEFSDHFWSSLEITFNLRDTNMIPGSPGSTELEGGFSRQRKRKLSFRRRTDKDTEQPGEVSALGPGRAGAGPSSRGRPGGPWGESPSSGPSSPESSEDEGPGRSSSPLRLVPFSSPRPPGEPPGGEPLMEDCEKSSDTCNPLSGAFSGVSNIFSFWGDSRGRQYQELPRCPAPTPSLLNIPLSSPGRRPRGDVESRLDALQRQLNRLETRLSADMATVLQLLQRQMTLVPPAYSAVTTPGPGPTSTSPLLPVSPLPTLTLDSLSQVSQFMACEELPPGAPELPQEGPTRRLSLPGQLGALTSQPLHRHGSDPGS
Procedure, shortened: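 Currents of hERG, Nav1.5 or Cav1.2 channels expressed in mammalian cells recorded by automated patch clamp (QPatch 48) at room temperature.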

SMILES | EC50 [1] [nM] | other results
C#CCNC(=O)C(=O)c1c(C)c(C(=O)Nc2ccc(F)c(C(F)(F)F)c2)n(C)c1C | 2.65 | –
C#CC1(NC(=O)C(=O)c2c(C)c(C(=O)Nc3ccc(F)c(C#N)c3)n(C)c2C)CC1 | 0.45 | –
C[C@@H](NS(=O)(=O)c1cn(C)c(C(=O)Nc2ccnc(Cl)c2)c1F)C(F)(F)F | – | Activity [3]: -2.5 log10IU/ml; Activity [4]: inactive; Activity [5]: Non-toxic; Activity [6]: inactive; Activity [7]: inactive; Activity [8]: Non-toxic
C#CC1(NC(=O)C(=O)c2c(C)c(C(=O)Nc3ccc(F)c(C#N)c3)n(C)c2C)CC(F)(F)C1 | 0.32 | –
C#CC1(NC(=O)C(=O)c2c(C)c(C(=O)Nc3ccc(F)c(C#N)c3)n(C)c2C)CCOCC1 | 2.11 | –
C#CCNC(=O)C(=O)c1c(C)c(C(=O)Nc2ccc(F)c(F)c2)n(C)c1C | 2.6 | half-life at 1 µM [9]: > 60 min; half-life at 1 µM [10]: 40.4 min; inhibition at 10 µM [11]: 31.2%; clearance [2]: 78.2 mL/min/kg
C#CCNC(=O)C(=O)c1c(C)c(C(=O)Nc2ccc(F)c(C#N)c2)n(C)c1C | 2.88 | clearance [2]: 13.2 mL/min/kg
C#C[C@H](C)NC(=O)C(=O)c1c(C)c(C(=O)Nc2ccc(F)c(C#N)c2)n(C)c1C | 0.98 | –

Second part, led by results:

EC50 [1] [nM] | SMILES | other results
1.98 | C#CCNC(=O)C(=O)c1c(C)c(C(=O)Nc2ccc(F)c(C)c2)n(C)c1C | clearance [2]: 54.3 mL/min/kg
1.49 | C#CC(C)(C)NC(=O)C(=O)c1c(C)c(C(=O)Nc2ccc(F)c(C#N)c2)n(C)c1C | –
0.73 | C#CC1(NC(=O)C(=O)c2c(C)c(C(=O)Nc3ccc(F)c(C#N)c3)n(C)c2C)CCC1 | –
1.99 | C#CC1(NC(=O)C(=O)c2c(C)c(C(=O)Nc3ccc(F)c(C#N)c3)n(C)c2C)CCCC1 | –
1.32 | C#C[C@@H](C)NC(=O)C(=O)c1c(C)c(C(=O)Nc2ccc(F)c(C#N)c2)n(C)c1C | –
3.51 | C#CC1(NC(=O)C(=O)c2c(C)c(C(=O)Nc3ccc(F)c(C#N)c3)n(C)c2C)CCS(=O)(=O)CC1 | –
